A selection: hits, their analogues and other compounds. The true share with any hit is near 2.3%.
MEKK2mut PB1 HTS: signal of MEK5 binding to mutant human MEKK2 PB1 domain | bead flow cytometry, Alexa488-MEK5 binding to MEKK2 mutant | 290,000 compounds, 0.35% hits | percent response, % at 10 µM; in the data active = percent response above about 24%, passing the limit was not always enough
MEKK3 PB1 HTS: MEKK3-MEK5 PB1 interaction, increase or decrease; bead-based flow cytometry, Alexa488-MEK5 binding to MEKK3; actives lie on both sides; 0 = blocked by unlabeled MEK5, 100 = vehicle; binding response (% of control), % at 10 µM; 290,000 compounds, 1.4% hits;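 active = binding response more than 3 SD above or below the average of its plate-row segment, actives on both sides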;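 also: Alexa488 bead fluorescence after subtracting the streptavidin-only scavenger bead signal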
Target sequence (Q99759 whole entry, looked up): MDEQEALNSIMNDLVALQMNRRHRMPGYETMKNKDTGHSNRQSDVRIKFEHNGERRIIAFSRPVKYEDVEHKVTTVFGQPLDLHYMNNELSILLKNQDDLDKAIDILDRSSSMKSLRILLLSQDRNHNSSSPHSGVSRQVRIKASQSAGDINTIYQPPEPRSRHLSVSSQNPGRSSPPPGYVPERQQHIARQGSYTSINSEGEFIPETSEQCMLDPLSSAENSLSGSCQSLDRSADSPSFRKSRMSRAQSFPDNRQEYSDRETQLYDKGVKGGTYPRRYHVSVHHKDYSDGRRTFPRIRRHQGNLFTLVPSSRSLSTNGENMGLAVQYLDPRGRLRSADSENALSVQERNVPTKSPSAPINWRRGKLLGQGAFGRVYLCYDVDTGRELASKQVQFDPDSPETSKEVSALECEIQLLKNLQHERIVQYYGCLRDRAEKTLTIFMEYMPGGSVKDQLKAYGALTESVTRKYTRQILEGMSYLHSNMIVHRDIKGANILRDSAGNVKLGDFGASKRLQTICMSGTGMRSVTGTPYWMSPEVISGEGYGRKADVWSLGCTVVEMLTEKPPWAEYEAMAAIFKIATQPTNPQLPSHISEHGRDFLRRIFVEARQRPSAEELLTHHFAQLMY
Arrestin-AP2 inh: human beta-arrestin and AP2 interaction inhibition; FITC-arrestin peptide / GST-AP2 beads, flow cytometry; AP2 beta2 appendage carries R879A mutation; inhibition, % at 10 µM; 340,000 compounds, 0.31% hits; AID 504490;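 active = inhibition above a set limit, near 3 SD of compounds lacking own fluorescence, cut at about 54% in these data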;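 also: plate controls were DMSO wells for no effect and 5 µM unlabelled arrestin peptide for full effect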
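Material – GST-tagged AP2 beta2-adaptin appendage (R879A) on 4 µm glutathione beads · Probe or stimulus – fluorescein-tagged arrestin peptide at 50 nM final · Timing – 12 min plus 1 h, RT · Detection – bead flow cytometry, FITC channel · Read-out basis – inhibition as reduced fluorescein signal on beads, percent · Medium – PBS plus Tween 20 (0.05%) and BSA (0.1%)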
MEKK2 WT-MEK5: raises or lowers MEK5 binding to wildtype human MEKK2 PB1 domain | bead flow cytometry, Alexa488-MEK5 binding to MEKK2 WT; actives lie on both sides | binding response (% of control), % at 10 µM | 290,000 compounds, 1.1% hits; in the data active = binding response below about 67% or above about 130%
MEKK2wt confirm: raises or lowers MEK5 binding to wildtype human MEKK2, retest. binding response (% of control), % at 10 µM. shares compounds with MEKK3 PB1 HTS. bead flow cytometry, Alexa488-MEK5 binding to MEKK2 WT; actives lie on both sides. 5,900 compounds, 2.4% hits; in the data active = binding response below about 16% or above about 210%; inactive = in between
MEKK2mut confirm: signal of MEK5 binding to mutant human MEKK2, retest | bead flow cytometry, Alexa488-MEK5 binding to MEKK2 mutant | shares compounds with MEKK3 PB1 HTS | percent response, % at 10 µM | 5,900 compounds, 2% hits | AID 1893; in the data active = percent response mostly above about 71%, no sharp cut-off; inactive = mostly below about 38%;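 also: higher means compound restores mutant binding toward wildtype level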
MEKK3-MEK5 inh: confirmation of inhibitors of MEK5 binding to human MEKK3; shares compounds with MEKK3 PB1 HTS; bead flow cytometry, Alexa488-MEK5 binding to MEKK3; stronger effect = lower value; binding response (% of control), % at 10 µM; 5,900 compounds, 1.8% hits;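 active = binding response below 72% of control, or above a set upper limit, though filed actives all read lower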;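 also: 100% = DMSO only wells and 0% = binding blocked by excess unlabeled MEK5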
* marks the source's active call; other numbers are inactive results; / = no result given; [ ] = remark or other dose.

SMILES | MEKK2mut PB1 HTS | MEKK3 PB1 HTS | Arrestin-AP2 inh | MEKK2 WT-MEK5 | MEKK2wt confirm | MEKK2mut confirm | MEKK3-MEK5 inh
CNC(=O)/C=C/c1cccc(C(F)(F)F)c1 | -1.0 | 73.0*[inhibitor] | 5.0 | 90.0 | 99.0 | 0.0 | 101.0
CC1(C)OC(=O)C(=CNC(=O)c2c(F)cccc2F)C(=O)O1 | -4.0 | 72.0*[inhibitor] | 12.2 | 82.0 | 92.0 | -3.0 | 95.0
COc1ccccc1NC(=O)Cn1nnc(-c2ccccc2NC(=O)c2cc3ccccc3oc2=O)n1 | -7.0 | 76.0*[inhibitor] | 3.8 | 81.0 | 98.0 | -1.0 | 99.0
O=C(NCCCN1CCCCCC1)c1ccc(CS(=O)(=O)Cc2ccccc2F)o1 | 28.0* | 83.0 | 0.9 | 200.0* | 179.0 | 41.0 | 75.0
Oc1ccc(C[C@H]2CNC(=S)N2CC2CCCN2C[C@H](Cc2ccc(O)cc2)N2C[C@H](Cc3ccc(O)cc3)N(CC3CCCCCC3)C2=S)cc1 (stereo not given in full) | / | / | 6.1 | / | / | / | /
c1ccc(COc2ccc(-c3sc(Nc4ccccc4)n[n+]3-c3ccccc3)cc2)cc1 | 38.0* | 109.0 | / | 221.0* | 185.0 | 55.0 | 110.0
Cc1cc[n+](C(C)C(=O)c2ccc(Cl)cc2)cc1 (stereo not given) | 3.0 | 102.0 | 8.2 | 107.0 | / | / | /
NC(=O)c1cccc(C(N)=O)n1 | -4.0 | 98.0 | 1.7 | 99.0 | / | / | /
COc1cccc(NC(=O)C2CSC3(C)CCC(=O)N23)c1 (stereo not given) | / | / | -3.6 | / | / | / | /
CCN(Cc1ccccc1)S(=O)(=O)c1ccc(C(=O)N(CCCN(C)C)c2nc3cc4c(cc3s2)OCO4)cc1 | 39.0* | 107.0 | -5.6 | 202.0* | 203.0 | 56.0 | 106.0
Cc1nn(Cc2c(Cl)cccc2Cl)c(Cl)c1/C=N/NC(=O)c1cccnc1 | -2.0 | 95.0 | 6.7 | 91.0 | / | / | /
CCN(CC)c1ccc(/C=N/OCC(=O)Nc2cccc(C)c2)cc1 | 52.0 | 104.0 | -9.3 | 61.0*[inhibitor] | 95.0 | -8.0 | 99.0
O=C(CSc1nc2cc(S(=O)(=O)N3CCOCC3)ccc2o1)NC1CCCc2ccccc21 (stereo not given) | -21.0 | 2.0*[inhibitor] | 12.7 | 3.0*[inhibitor] | 98.0 | 0.0 | 101.0
Cc1ccc(/C=N/NC(=O)c2cccc([N+](=O)[O-])c2)o1 | 4.0 | 133.0* | 4.7 | 105.0 | 115.0 | 10.0 | 104.0
O=C(COC(=O)CCC(NC(=O)OCc1ccccc1)C(=O)OCC(=O)Nc1ccccc1)Nc1ccccc1 (stereo not given) | 1.0 | 152.0* | -26.6 | 113.0 | 109.0 | 4.0 | 103.0
CCN1CCN(CCCNC(=O)c2cc3c(=O)[nH]c4ccccc4c3s2)CC1 | 2.0 | 100.0 | 15.9 | 105.0 | / | / | /
O=C(NC1CCN(Cc2ccccc2)CC1)c1ccccc1 | 5.0 | 104.0 | 2.9 | 109.0 | / | / | /
Cc1nc2c(nc1C)C(=O)c1ccccc1C2=O | / | / | 2.1 | / | / | / | /
COc1ccc(S(=O)(=O)N(c2onc(C)c2Cl)S(=O)(=O)c2ccc(OC)c(OC)c2)cc1OC | 9.0 | 131.0* | 0.5 | 120.0 | 110.0 | 4.0 | 102.0
CCN(C[C@H]1N[C@@](CC)(C(=O)OC)[C@H]2C(=O)N(Cc3ccccc3)C(=O)[C@@H]12)C(=O)c1ccccc1 | / | / | -0.1 | / | / | / | /
COc1cc(C2CC(=O)Oc3c(C(CCN4CCCC(C)C4)c4ccc(N(C)C)cc4)c(OC)cc(OC)c32)cc(OC)c1OC (stereo not given) | 5.0 | 124.0 | 9.9 | 154.0* | 119.0 | 13.0 | 105.0
CCc1cc2cc(OC)ccc2nc1SCC(=O)NNC(=O)c1ccco1 | -7.0 | 99.0 | 2.3 | 97.0 | / | / | /
CC[C@@H](C)[C@H](CN[C@H](CNC)C(C)C)NC[C@@H](C)c1ccc(CC(C)C)cc1 | 22.0 | 111.0 | 2.9 | 185.0* | 176.0 | 71.0* | 118.0
COc1ccc(C[C@H]2CN3C(=NC[C@@H]3C(C)C)N2C[C@H](C)NC(=O)c2ccc(C)c(Br)c2)cc1 | 37.0 | 107.0 | 14.9 | 153.0* | 141.0 | 19.0 | 108.0
CCOc1ccccc1NC(=O)NC1CCN(CC(=O)Nc2ccc3c(c2)OCCO3)CC1 | -7.0 | 75.0*[inhibitor] | 30.9 | 82.0 | 101.0 | 4.0 | 103.0
SMILES | MEKK2mut PB1 HTS | MEKK3 PB1 HTS | Arrestin-AP2 inh | MEKK2 WT-MEK5 | MEKK2wt confirm | MEKK2mut confirm | MEKK3-MEK5 inh
Cc1ccc(C)c(S(=O)(=O)N2CCN(C(=O)c3cccn3C)CC2)c1 | / | / | 2.9 | / | / | / | /
CCC(CO)NC(=O)c1ccccc1C(F)(F)F (stereo not given) | -11.0 | 88.0 | -10.4 | 85.0 | / | / | /
COC(C(=O)Nc1ccnn1C1CCN(Cc2ccc(C)s2)CC1)c1ccccc1 (stereo not given) | 7.0 | 106.0 | 1.3 | 108.0 | / | / | /
CCC(=O)N(CCc1ccccc1)Cc1cc2cc(OC)ccc2[nH]c1=O | 30.0 | 135.0* | -1.8 | 120.0 | 95.0 | 1.0 | 103.0
CN(C)CCCN(C(=O)c1ccc(S(=O)(=O)N(C)C)cc1)c1nc2cc3c(cc2s1)OCO3 | 9.0 | 101.0 | 6.1 | 114.0 | / | / | /
COc1ccccc1Nc1nc2nonc2nc1N1CCCCC1C (stereo not given) | -3.0 | 99.0 | -6.0 | 97.0 | / | / | /
COc1ccc(NC(=O)CSc2nnc(NC(C)=O)s2)c([N+](=O)[O-])c1 | -3.0 | 100.0 | 21.9 | 98.0 | / | / | /
CCN(CC(=O)Nc1ccc(N2CCOCC2)cc1)CC(=O)NC(C)(C)C | 10.0 | 103.0 | -9.2 | 103.0 | / | / | /
FC(F)(F)c1cccc(NC(=S)NCC(c2cccnc2)N2CCOCC2)c1 (stereo not given) | 0.0 | 135.0* | 36.1 | 101.0 | 102.0 | -7.0 | 102.0
CCOC(=O)c1sc2nc(C(C)C)c3c(c2c1N)CCC3 | 0.0 | 138.0* | -7.5 | 108.0 | 147.0 | 39.0 | 112.0
COC(=O)c1sc(N)c(C(=O)OC)c1COC(=O)C12CC3CC(CC(O)(C3)C1)C2 | -2.0 | 100.0 | -3.3 | 96.0 | / | / | /
Cc1ccc(NC(=S)N(C)C)cc1C | -2.0 | 100.0 | -2.7 | 94.0 | / | / | /
Cc1noc(C)c1CSc1ncnc2sc3c(c12)CCC3 | 3.0 | 133.0* | / | 104.0 | 97.0 | -6.0 | 98.0
O=C(O)C1CC(=O)N(c2ccc(OCc3ccccc3)cc2)C1 (stereo not given) | -3.0 | 72.0*[inhibitor] | 2.5 | 76.0 | 103.0 | -1.0 | 101.0
CN1N=C(C(=O)Nc2ccc3c(c2)CCC3)CCC1=O | -7.0 | 94.0 | 18.3 | 93.0 | / | / | /
Cc1ccc(Nc2nc(CSc3nnc(-c4ccc(F)cc4)n3C)cs2)cc1 | -8.0 | 1.0*[inhibitor] | 1.2 | 3.0*[inhibitor] | 99.0 | -1.0 | 100.0
O=C(O)COCC(=O)Nc1ccc(Oc2ncnc3cc(Cl)ccc23)nc1 | -41.0 | 48.0*[inhibitor] | -0.4 | 58.0 | 105.0 | 6.0 | 103.0
CCNC(=O)CSc1nnc(-c2ccccc2Br)n1-c1cccc(C(F)(F)F)c1 | 1.0 | 128.0* | 8.1 | 109.0 | 100.0 | 0.0 | 99.0
O=C(NCc1ccccc1)c1cccc(NC(=O)C2CCCC2)c1 | / | / | -12.1 | / | / | / | /

Screens from PubChem BioAssay.
